In ChEMBL document CHEMBL1135748, “4-Substituted D-glutamic acid analogues: the first potent inhibitors of glutamate racemase (MurI) enzyme with antibacterial activity” (J Med Chem, 2002):
Converted amounts (≈) assume the structure as drawn.

Key:
Streptococcus pneumoniae [1] = assay: In vitro whole cell growth inhibition against PN-R6 strain of Streptococcus pneumoniae; assay type: functional
In short: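 NCCLS microtiter broth dilution. Compounds in DMSO, 2-fold serial dilutions from 250 to 0.25 µg/mL in Mueller–Hinton II broth plus 5% lysed horse blood. Inoculum 5 × 10^5 CFU/mL; final DMSO 2.5%. Incubated overnight at 35 °C. MIC is the lowest concentration visibly inhibiting growth.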

[2] = Inhibitory activity against recombinant Glutamate Racemase from Streptococcus pneumoniae expressed in Escherichia coli
In short: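 Enzyme purified by Ni(II) IMAC, imidazole gradient, from E. coli paste overexpressing the S. pneumoniae racemase; dialysed into Tris-HCl pH 7.8 with β-mercaptoethanol. Enzyme (6 µg mL-1) with 10 mM L-glutamate, inhibitor added before enzyme, 15 min at room temperature. Quenched with Marfey's reagent; derivatised 60 min at 40 °C. D/L-Glu separated by C18 HPLC, A340. Conversion from D/(D+L) peak areas over decreasing inhibitor concentrations gives IC50.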

Moraxella catarrhalis = assay: Antibacterial activity against Moraxella catarrhalis BC-1 strain; assay type: functional
Staphylococcus aureus = assay: Antibacterial activity against Staphylococcus aureus 027 strain; assay type: functional
Streptococcus pneumoniae [3] = assay: Antibacterial activity against Streptococcus pneumoniae R6 strain; assay type: functional
Streptococcus pneumoniae [4] = assay: Antibacterial activity against Streptococcus pneumoniae Park1 strain; assay type: functional

Compound	MIC (Streptococcus pneumoniae [1]) [mg/L]	IC50 [2] [mg/L]	MIC (Moraxella catarrhalis) [mg/L]	MIC (Staphylococcus aureus) [mg/L]	MIC (Streptococcus pneumoniae [3]) [mg/L]	MIC (Streptococcus pneumoniae [4]) [mg/L]
N[C@H](C[C@H](C/C=C/C=C/c1ccccc1)C(=O)O)C(=O)O	3.9 (≈ 13.5 µM)	9.1				
C#CC[C@@H](C[C@@H](N)C(=O)O)C(=O)O	31.3 (≈ 169 µM)	5.5				
N[C@H](C[C@H](CCCC1CCCCC1)C(=O)O)C(=O)O	2 (≈ 7.37 µM)	0.6				
N[C@H](C[C@H](CCCc1ccccc1)C(=O)O)C(=O)O	3.9 (≈ 14.7 µM)	0.5				
N[C@H](C[C@H](Cc1ccc(-c2ccc3ccccc3c2)cc1)C(=O)O)C(=O)O	7.8 (≈ 21.5 µM)	0.42				
N[C@H](C[C@H](Cc1sc2ccccc2c1Cl)C(=O)O)C(=O)O	0.5 (≈ 1.53 µM)	0.01				
N[C@H](C[C@H](C/C=C/c1ccc2ccccc2c1)C(=O)O)C(=O)O	0.5 (≈ 1.6 µM)	0.5				
N[C@H](C[C@H](Oc1ccc(Oc2ccccc2)cc1)C(=O)O)C(=O)O	125 (≈ 377 µM)	46.3				
N[C@H](C[C@H](Oc1ccc(-c2ccccc2)cc1)C(=O)O)C(=O)O	31.3 (≈ 99.3 µM)	8.2				
N[C@H](C[C@H](Cc1nc2ccccc2s1)C(=O)O)C(=O)O	0.24 (≈ 0.815 µM)	0.38				
N[C@H](C[C@H](Cc1ccc(-c2cc3ccccc3s2)cc1)C(=O)O)C(=O)O	3.9 (≈ 10.6 µM)	0.65				
N[C@H](C[C@H](Cc1cc(Cl)cc(Cl)c1)C(=O)O)C(=O)O	3.9 (≈ 12.7 µM)	3				
N[C@H](C[C@H](Cc1ccc(NC(=O)Nc2ccccc2)cc1)C(=O)O)C(=O)O	15.6 (≈ 42 µM)	0.49				
N[C@H](C[C@H](CC#Cc1ccccc1)C(=O)O)C(=O)O	2 (≈ 7.65 µM)	0.37				
N[C@H](C[C@H](Cc1ccccc1-c1ccccc1)C(=O)O)C(=O)O	> 250	> 100				
N[C@H](C[C@H](Cc1cc2ccccc2o1)C(=O)O)C(=O)O	0.24 (≈ 0.866 µM)	0.1				
N[C@H](C[C@H](Cc1cc2ccccc2s1)C(=O)O)C(=O)O	0.24 (≈ 0.818 µM)	0.036	> 250	> 250	0.24 (≈ 0.818 µM)	0.24 (≈ 0.818 µM)
N[C@H](C[C@H](Cc1ccc(-c2ccsc2)cc1)C(=O)O)C(=O)O	0.24 (≈ 0.751 µM)	0.32				
N[C@H](C[C@H](Oc1ccccc1)C(=O)O)C(=O)O	62.5 (≈ 261 µM)	26.5				
N[C@H](C[C@H](Cc1ccc(-c2ccccc2)cc1)C(=O)O)C(=O)O	1 (≈ 3.19 µM)	0.078				
N[C@H](C[C@H](Cc1cccc(-c2cc3ccccc3s2)c1)C(=O)O)C(=O)O	0.5 (≈ 1.35 µM)	0.3				
N[C@H](C[C@H](Cc1ccc(NS(=O)(=O)c2ccccc2)cc1)C(=O)O)C(=O)O	> 250	10.2				
N[C@H](C[C@H](Cc1cccc2ccccc12)C(=O)O)C(=O)O	3.9 (≈ 13.6 µM)	5.6				
N[C@H](C[C@H](CNC(=O)c1ccccc1)C(=O)O)C(=O)O	62.5 (≈ 223 µM)	9.4				
N[C@H](C[C@H](C/C=C/c1ccccc1)C(=O)O)C(=O)O	0.4 (≈ 1.52 µM)	0.1				
N[C@H](C[C@H](Cc1csc2ccccc12)C(=O)O)C(=O)O	7.8 (≈ 26.6 µM)	1.7				
COc1cc(C[C@@H](C[C@@H](N)C(=O)O)C(=O)O)cc(OC)c1OC	> 250	81				

Next, values leading:

MIC (Streptococcus pneumoniae [1]) [mg/L]	IC50 [2] [mg/L]	MIC (Moraxella catarrhalis) [mg/L]	MIC (Staphylococcus aureus) [mg/L]	MIC (Streptococcus pneumoniae [3]) [mg/L]	MIC (Streptococcus pneumoniae [4]) [mg/L]	Compound
0.5 (≈ 1.58 µM)	0.13					N[C@H](C[C@H](Cc1cccc(Br)c1)C(=O)O)C(=O)O
2 (≈ 7.09 µM)	5.2					N[C@H](C[C@H](Cc1ccc([N+](=O)[O-])cc1)C(=O)O)C(=O)O
0.5 (≈ 1.84 µM)	0.3					N[C@H](C[C@H](Cc1ccc(Cl)cc1)C(=O)O)C(=O)O
1 (≈ 4.11 µM)	0.1					N[C@H](C[C@H](Cc1cccs1)C(=O)O)C(=O)O
0.5 (≈ 2.11 µM)	0.3					N[C@H](C[C@H](Cc1ccccc1)C(=O)O)C(=O)O
62.5 (≈ 226 µM)	9.8					N[C@H](C[C@H](Cc1cc2ccccc2[nH]1)C(=O)O)C(=O)O
0.5 (≈ 1.87 µM)	0.1					COc1ccc(C[C@@H](C[C@@H](N)C(=O)O)C(=O)O)cc1
2 (≈ 7.09 µM)	5.2					N[C@H](C[C@H](Cc1cccc([N+](=O)[O-])c1)C(=O)O)C(=O)O
31.3 (≈ 99 µM)	6.3					N[C@H](C[C@H](Cc1ccccc1Br)C(=O)O)C(=O)O
0.5 (≈ 1.6 µM)	0.7					N[C@H](C[C@H](Cc1cccc(-c2ccccc2)c1)C(=O)O)C(=O)O
0.24 (≈ 0.791 µM)	0.5					N[C@H](C[C@H](Cc1cccc(-c2ccco2)c1)C(=O)O)C(=O)O
0.5 (≈ 1.64 µM)	0.8					N[C@H](C[C@H](Cc1cccc(C(F)(F)F)c1)C(=O)O)C(=O)O
7.8 (≈ 25.6 µM)	0.8					N[C@H](C[C@H](Cc1ccc(C(F)(F)F)cc1)C(=O)O)C(=O)O
1 (≈ 3.68 µM)	3.4					N[C@H](C[C@H](Cc1cccc(Cl)c1)C(=O)O)C(=O)O
3.9 (≈ 14.4 µM)	7.1					N[C@H](C[C@H](Cc1ccccc1Cl)C(=O)O)C(=O)O
> 250	> 100					N[C@H](C[C@H](Cc1cc(C(F)(F)F)cc(C(F)(F)F)c1)C(=O)O)C(=O)O
1 (≈ 3.41 µM)	0.6					CC(C)(C)c1ccc(C[C@@H](C[C@@H](N)C(=O)O)C(=O)O)cc1
0.25 (≈ 0.87 µM)	0.1	62.5 (≈ 218 µM)	> 250	0.25 (≈ 0.87 µM)	3.9 (≈ 13.6 µM)	N[C@H](C[C@H](Cc1ccc2ccccc2c1)C(=O)O)C(=O)O
0.5 (≈ 1.87 µM)	0.2					COc1cccc(C[C@@H](C[C@@H](N)C(=O)O)C(=O)O)c1
